{
  "source": "ChEMBL document CHEMBL4130370",
  "about": "“Discovery of 5,6-diaryl-1,2,4-triazines hybrids as potential apoptosis inducers” (Eur J Med Chem, 2017)",
  "assay_type_in_all_cases": "functional, cell-based",
  "key": {"SK-N-SH": {"tested_on": "SK-N-SH", "test": "Antiproliferative activity against human SK-N-SH cells after 48 hrs by MTT assay"}, "ECa-109 cell line": {"tested_on": "ECa-109 cell line", "test": "Antiproliferative activity against human EC109 cells after 48 hrs by MTT assay", "details": "ECa-109, 48 h", "how_it_was_run": "(§1)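 Cells exposed to compounds for 48 h, then read by MTT. IC50 is the concentration giving 50% inhibition of tumour cell proliferation, taken from dose-response curves. Values are means±SD of three independent experiments. 5-FU was the reference drug.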"}, "PC-3": {"tested_on": "PC-3", "test": "Antiproliferative activity against human PC3 cells after 48 hrs by MTT assay", "details": "PC-3, 48 h", "how_it_was_run": "as §1"}, "MGC-803": {"tested_on": "MGC-803", "test": "Antiproliferative activity against human MGC803 cells after 48 hrs by MTT assay", "details": "MGC-803, 48 h", "how_it_was_run": "as §1"}},
  "data": [
    {"molecule": "O=C(/C=C/c1ccc(OCCCn2cc(CSC3=NCCS3)nn2)cc1)c1ccc(Br)cc1", "values": [
      {"measurement": "IC50", "setting": "SK-N-SH", "result": 8.16, "unit": "µM"}
    ]},
    {"molecule": "c1ccc(Cn2cc(CSc3nnc(-c4ccccc4)c(-c4ccccc4)n3)nn2)cc1", "values": [
      {"measurement": "IC50", "setting": "ECa-109 cell line", "result": 11.1, "unit": "µM"},
      {"measurement": "IC50", "setting": "PC-3", "result": 15.6, "unit": "µM"},
      {"measurement": "IC50", "setting": "MGC-803", "result": 11.3, "unit": "µM"}
    ]},
    {"molecule": "O=C(O)CCSc1nnc(-c2ccccc2)c(-c2ccccc2)n1", "values": [
      {"measurement": "IC50", "setting": "ECa-109 cell line", "result": "> 100", "unit": "µM"},
      {"measurement": "IC50", "setting": "PC-3", "result": "> 100", "unit": "µM"},
      {"measurement": "IC50", "setting": "MGC-803", "result": "> 100", "unit": "µM"}
    ]},
    {"molecule": "COc1ccc(C(=O)/C=C/c2ccc(-n3cc(CSc4nnc(-c5ccccc5)c(-c5ccccc5)n4)nn3)cc2)cc1", "values": [
      {"measurement": "IC50", "setting": "ECa-109 cell line", "result": "> 100", "unit": "µM"},
      {"measurement": "IC50", "setting": "PC-3", "result": "> 100", "unit": "µM"},
      {"measurement": "IC50", "setting": "MGC-803", "result": 36.7, "unit": "µM"}
    ]},
    {"molecule": "Cc1ccc(Cn2cc(CSc3nnc(-c4ccccc4)c(-c4ccccc4)n3)nn2)cc1", "values": [
      {"measurement": "IC50", "setting": "ECa-109 cell line", "result": 12.4, "unit": "µM"},
      {"measurement": "IC50", "setting": "PC-3", "result": 22.6, "unit": "µM"},
      {"measurement": "IC50", "setting": "MGC-803", "result": 34.8, "unit": "µM"}
    ]},
    {"molecule": "O=c1ccc2ccc(OCCCn3cc(CSc4nnc(-c5ccccc5)c(-c5ccccc5)n4)nn3)cc2o1", "values": [
      {"measurement": "IC50", "setting": "ECa-109 cell line", "result": "> 100", "unit": "µM"},
      {"measurement": "IC50", "setting": "PC-3", "result": 92.3, "unit": "µM"},
      {"measurement": "IC50", "setting": "MGC-803", "result": "> 100", "unit": "µM"}
    ]},
    {"molecule": "O=c1[nH]cc(F)c(=O)[nH]1", "note": "[FLUOROURACIL]", "values": [
      {"measurement": "IC50", "setting": "ECa-109 cell line", "result": 56.2, "unit": "µM"},
      {"measurement": "IC50", "setting": "PC-3", "result": 12.9, "unit": "µM"},
      {"measurement": "IC50", "setting": "MGC-803", "result": 9.79, "unit": "µM"}
    ]},
    {"molecule": "COc1ccc(Cn2cc(CSc3nnc(-c4ccccc4)c(-c4ccccc4)n3)nn2)cc1", "values": [
      {"measurement": "IC50", "setting": "ECa-109 cell line", "result": 28.4, "unit": "µM"},
      {"measurement": "IC50", "setting": "PC-3", "result": 27.5, "unit": "µM"},
      {"measurement": "IC50", "setting": "MGC-803", "result": 22.7, "unit": "µM"}
    ]},
    {"molecule": "C#CCSc1nnc(-c2ccccc2)c(-c2ccccc2)n1", "values": [
      {"measurement": "IC50", "setting": "ECa-109 cell line", "result": "> 100", "unit": "µM"},
      {"measurement": "IC50", "setting": "PC-3", "result": "> 100", "unit": "µM"},
      {"measurement": "IC50", "setting": "MGC-803", "result": "> 100", "unit": "µM"}
    ]}
  ]
}
